EBI2 block: blocks human EBI2 receptor beta-arrestin signaling; 360,000 tested, 0.81% active; inhibition, % at 5 µM; EBI2 beta-arrestin recruitment, luminescence, 7a,25-OHC stimulated; AID 651636; in the data active means inhibition above about 38%;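 further: enzyme fragment complementation signal reports receptor beta-arrestin coupling in cells; 0% = agonist plus DMSO wells and 100% = wells without agonist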
Target sequence (P32249 whole entry, looked up, the tested form may be a part): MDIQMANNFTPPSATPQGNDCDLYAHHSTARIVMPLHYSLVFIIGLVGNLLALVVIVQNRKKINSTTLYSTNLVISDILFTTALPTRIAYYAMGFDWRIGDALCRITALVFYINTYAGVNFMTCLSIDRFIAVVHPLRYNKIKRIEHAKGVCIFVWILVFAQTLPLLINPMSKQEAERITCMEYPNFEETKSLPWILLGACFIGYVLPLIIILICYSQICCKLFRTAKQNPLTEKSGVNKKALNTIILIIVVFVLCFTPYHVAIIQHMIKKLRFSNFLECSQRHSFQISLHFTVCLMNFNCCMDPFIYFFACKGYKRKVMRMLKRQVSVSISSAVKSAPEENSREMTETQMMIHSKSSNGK
CXCR6 inh: CXCR6 (human) receptor inhibition; 360,000 tested, 0.36% active; O00574; inhibition, % at 20 µM; CHO-K1 PathHunter CXCR6 beta-arrestin, luminescence; AID 602244; in the data active means inhibition above about 34%, passing the limit was not always enough;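 further: antagonist mode with CXCL16 agonist at 10 nM final; 0% = 10 nM CXCL16 with DMSO and 100% = unstimulated wells without agonist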
APJ agonist: APJ receptor agonism; CHO-K1 APJ PathHunter beta-arrestin, luminescence; 0% DMSO wells, 100% apelin; activation, % at 20 µM; 330,000 tested, 0.11% active;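 active means activation more than six SD over the plate average, tested at 20 µM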;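 further: 0% = DMSO alone and 100% = apelin-13 at 10 nM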
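system = engineered CHO-K1 APJ arrestin reporter cells | input = 1000 cells per well | timing = overnight seeding, 90 min compound at 25 °C, 1 h detection | measured by = enzyme-fragment complementation luminescence | read-out = beta-arrestin recruitment to APJ as agonist activity, luminescent signal | control set = negative DMSO alone, positive Apelin-13 at 10 nM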
HTR2A ag: mouse HTR2A agonism via beta-arrestin recruitment; 360,000 tested, 0.66% active; activation, % at 7.6 µM; CHO-K1 mHTR2A beta-arrestin complementation, luminescence; percent of 30 µM serotonin response;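 active means activation above a run cutoff, the mean activation of all tested compounds plus 3 SD, cut at about 14% in these data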;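 further: 0% = plate median of compound wells and 100% = 30 µM serotonin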
APJ antagonist: blocks the human apelin receptor APJ; P35414; CHO-K1 APJ beta-arrestin complementation, luminescence; inhibition, % at 20 µM; 330,000 tested, 0.32% active;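 active means inhibition above about 40% at 20 µM, limit read from the data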;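 further: cells challenged with 10 nM apelin-13 agonist together with compound; plate controls were apelin-13 plus DMSO wells for no effect and DMSO wells lacking apelin-13 for full effect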
CCR6 antag: antagonists of human CCR6 receptor | 340,000 tested, 0.49% active | CHO-K1 CCR6 PathHunter beta-arrestin, luminescence, CCL20-stimulated | P51684 | inhibition, % at 20 µM;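 active means compounds whose inhibition of the agonist-driven luminescence signal at 20 µM reaches about 50%, limit read from the data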;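 further: cells stimulated with CCL20 at 14 nM final; plate controls were DMSO with CCL20 for no effect and DMSO without agonist for full effect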
Starred values were filed as active, the others as inactive. Only some compounds are listed: those with a hit (about 2.1% of all), similar ones and a draw of the others.

Results for CCO[C@@H]1OC(C(=O)N2CCN(Cc3ccccc3)CC2)=C[C@H](c2ccc(Br)cc2)[C@H]1CCCO ?
EBI2 block: 37; CXCR6 inh: 48*; APJ agonist: -7; HTR2A ag: -14; APJ antagonist: 7; CCR6 antag: 58*

Results for CCCn1c(O)c2ccc(C(=O)N=NC(=O)c3cccnc3)cc2c1O ?
EBI2 block: -3; CXCR6 inh: -7; APJ agonist: -4; HTR2A ag: 21*; APJ antagonist: -10; CCR6 antag: -9

How did CCCCNc1c(-c2ccc(SC(C)CC)c(OC)c2)nc2ccc(C)cn12 (centres undefined) do in these assays?
EBI2 block: 55*; CXCR6 inh: 13; APJ agonist: 9; HTR2A ag: -4; APJ antagonist: -6; CCR6 antag: 0

Results for Nc1nonc1C(=O)NCCNC(=O)c1ccc(Cl)c(Cl)c1 ?
EBI2 block: 0; CXCR6 inh: 6; APJ agonist: -4; HTR2A ag: 3; APJ antagonist: 10; CCR6 antag: 3

How did COc1ccc(C(=O)NCCCNC(=O)c2ccccn2)cc1Br do in these assays?
EBI2 block: 6; CXCR6 inh: -3; APJ agonist: -3; HTR2A ag: -1; APJ antagonist: 8; CCR6 antag: 1

What do the screens show for `Cc1ccc(C2CC(=O)C(C=NCCN3CCN(C(=S)Nc4ccc(F)cc4)CC3)=C(O)C2)cc1` (centres undefined)?
EBI2 block: 6; CXCR6 inh: 8; APJ agonist: -2; HTR2A ag: -1; APJ antagonist: -16; CCR6 antag: 1

What do the screens show for `O=C1C=CC(=O)N1c1ccc(O)cc1`?
EBI2 block: 8; CXCR6 inh: 14; APJ agonist: -5; HTR2A ag: 2; APJ antagonist: -3; CCR6 antag: 81*

Results for Cc1ccc(Nc2c(-c3ccccn3)nc3cccc(C)n23)cc1 ?
EBI2 block: 22; CXCR6 inh: 42*; APJ agonist: -10; HTR2A ag: -13; APJ antagonist: 23; CCR6 antag: 64*

What do the screens show for `COc1ccc(C(=O)NC(=S)Nc2ccccc2N2CCCCC2)cc1[N+](=O)[O-]`?
EBI2 block: 28; CXCR6 inh: 24; APJ agonist: 4; HTR2A ag: -3; APJ antagonist: 8; CCR6 antag: 72*

How did CO[C@H]1CN(C)C(=O)c2ccc(NC(=O)C3CCC3)cc2OC[C@H](C)N(CC2CCCCC2)C[C@@H]1C do in these assays?
EBI2 block: 12; HTR2A ag: 1

How did O=C(Sc1cccc2cccnc12)c1ccc(F)cc1 do in these assays?
APJ agonist: -8; APJ antagonist: 44*

How did Cc1ccccc1CNC(=O)CC1C(=O)NCCN1Cc1c(F)cccc1Cl (centres undefined) do in these assays?
EBI2 block: 1; CXCR6 inh: -4; APJ agonist: 0; HTR2A ag: 2; APJ antagonist: 9; CCR6 antag: 6

How did C=CCN(CC=C)CCCOc1ccc(C)cc1OC do in these assays?
EBI2 block: 2; CXCR6 inh: 11; APJ agonist: -2; HTR2A ag: -5; APJ antagonist: 1; CCR6 antag: 10

What do the screens show for `CC1OC(CC(=O)O)CC2=C1C(=O)c1c(O)cccc1C2=O` (centres undefined)?
EBI2 block: 8; CXCR6 inh: 74*; HTR2A ag: -12; CCR6 antag: 89*

What do the screens show for `Cc1cccc(C)c1NC(=O)C1C(c2ccc3c(c2)OCO3)=Nc2ccccc2N1C(=O)c1cccc2ccccc12` (centres undefined)?
EBI2 block: 6; HTR2A ag: -4

What do the screens show for `Cc1ccccc1C(=O)NC(=S)Nc1ncccn1`?
EBI2 block: 0; CXCR6 inh: 3; APJ agonist: -3; HTR2A ag: -3; APJ antagonist: 7; CCR6 antag: 16

How did O=C(COC(=O)c1ccco1)Nc1cc(S(=O)(=O)N2CCCCC2)ccc1Cl do in these assays?
EBI2 block: 11; CXCR6 inh: 8; APJ agonist: -3; HTR2A ag: -1; APJ antagonist: -1; CCR6 antag: 9

How did CCc1cc(=O)oc2c3c(cc(OCC(=O)N[C@H](C(=O)O)[C@H](C)CC)c12)OC(C)(C)CC3 do in these assays?
EBI2 block: 2; CXCR6 inh: -2; APJ agonist: -2; HTR2A ag: 1; APJ antagonist: 6; CCR6 antag: 0

What do the screens show for `CC1(c2ccccc2)CC(C)(C)N2C(=O)C3(C(C#N)=C(N)Oc4cc(O)ccc43)c3cccc1c32` (centres undefined)?
EBI2 block: 29; CXCR6 inh: 8; APJ agonist: 10; HTR2A ag: 34*; APJ antagonist: -7; CCR6 antag: 17

How did COCCCNC(=O)c1cc(S(=O)(=O)NCCCN2CCCC2=O)ccc1Cl do in these assays?
EBI2 block: -7; CXCR6 inh: 4; APJ agonist: -1; HTR2A ag: 0; APJ antagonist: -1; CCR6 antag: 1

How did COCc1cc(C)nc(OCC(=O)N/N=C/c2ccccc2O)c1C#N do in these assays?
EBI2 block: -3; CXCR6 inh: -7; APJ agonist: 3; HTR2A ag: -2; APJ antagonist: 21; CCR6 antag: -6

What do the screens show for `COc1ccc(C(C)(C)C)cc1NC(=O)C1=CC=CN2CCS(=O)(=O)N=C12`?
EBI2 block: 5; CXCR6 inh: 0; APJ agonist: 1; HTR2A ag: 4; APJ antagonist: 0; CCR6 antag: 0

What do the screens show for `CC1CCCN(C2=NC(=O)/C(=C/c3cn(-c4ccccc4)nc3-c3cccc(S(=O)(=O)N(C)C)c3)S2)C1` (centres undefined)?
EBI2 block: 68*; CXCR6 inh: 17; APJ agonist: -1; HTR2A ag: -4; APJ antagonist: 7; CCR6 antag: -7

Results for CCOC(=O)N1CCN(Cc2nc3cc(NC(=O)c4ccco4)ccc3n2C)CC1 ?
EBI2 block: 6; CXCR6 inh: -7; APJ agonist: 4; HTR2A ag: 6; APJ antagonist: 5; CCR6 antag: 5

What do the screens show for `O=C(N/N=C/c1cc(Cl)ccc1O)c1ccc(Br)cc1`?
EBI2 block: 48*; CXCR6 inh: 2; HTR2A ag: -10; CCR6 antag: 12

How did O=C(Nc1ccc(Cl)cc1Cl)c1cccc(N2C(=O)C=CC2=O)c1 do in these assays?
EBI2 block: -4; CXCR6 inh: 105*; APJ agonist: -1; HTR2A ag: 1; APJ antagonist: -5; CCR6 antag: 47
